Screening data as filed in PubChem BioAssay.
Rows were chosen to be rich in hits. Some 6.7% of all compounds tested hit in one or more screens of this group.
T cruzi inh: inhibitors of intracellular T. cruzi growth, primary screen, luminescence, NIH3T3 host cells | T. cruzi beta-gal in NIH3T3, 90 h | inhibition, % (test concentration not listed) | 300,000 tested, 1.4% active | AID 1885, 2009;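 active = mean inhibition across valid replicates above about 55%, limit read from the data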;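 also: signal also drops with host cell toxicity which is not excluded here; 0% = plate median of DMSO wells and 100% = zero luminescence signal; higher percent means less beta-gal luminescence so fewer parasites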
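System: mouse NIH/3T3 fibroblasts infected with β-gal-expressing T. cruzi Tulahuen C4 / Input: NIH/3T3 cells, 5,000 per well / Buffer or medium: Low-serum DMEM with 2% FBS / Probe or stimulus: 5000 reporter trypomastigotes per well / Schedule: ≥90 h infection period, 3 h prior cell attachment / Measured by: GalScreen luminescence, 60 min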
CSC inhib: cancer stem cell viability inhibitors, primary screen, luminescence; cancer stem cell-like cells viability; inhibition, % at 7.5 µM; 300,000 tested, 1.1% active; AID 2717, 2010; in the data active = inhibition above about 75%; tested in HMLE shEcad cells
Beta cell apopt: inhibitors of cytokine-induced beta cell apoptosis, primary screen, luminescence. INS-1E cytokine-induced death, ATP luminescence, 48 h; percent of positive-control rescue, neutral wells zero. 300,000 tested, 0.8% active. protection from apoptosis, % (concentration not given with the values);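 active = Every replicate reaches about 75%, or at least half do and their mean reaches it too, limit read from the data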;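 also: 0% = cytokine-treated negative control wells and 100% = positive control rescue; higher means more ATP so stronger rescue from cytokine killing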
CHOP inh: inhibitors of CHOP promoter induction, primary screen, cell-based, unfolded protein response, luciferase reporter; inhibition, % at 10 µM; 220,000 tested, 3.8% active; AID 2732, 2010; CHO-K1 CHOP-promoter luciferase, tunicamycin-induced, 15-18 h;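 active = compounds that reduced the stress-induced luciferase reporter signal by more than about 70% of percent inhibition, limit read from the data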;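 also: 0% = tunicamycin plus vehicle and 100% = wells without tunicamycin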
GRIN3A LBD mod: binders of NR3A ligand-binding domain, primary screen, biophysical, differential scanning fluorimetry, uHTS. Glutamate receptor ionotropic, NMDA 3A (GRIN3A) ligand-binding domain. NR3A LBD differential scanning fluorimetry, Tm shift; 0% = protein alone, 100% = glycine-bound protein. Tm shift relative to glycine control, % at 25 µM. 340,000 tested, 2.5% active;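 active = melting temperature shift of at least 10% of the positive control shift, at one fixed dose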
PREPL inhibitor: PREPL enzyme inhibitors, primary screen, biochemical, fluorescence polarization | 320,000 tested, 0.68% active | AID 2751, 2010 | recombinant PREPL, fluorescence polarization activity-based probe | inhibition, % at 5.96 µM | Prolyl endopeptidase-like (Homo sapiens), Q4J6C6; in the data active = inhibition above about 43%;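 also: 0% = enzyme with DMSO and 100% = wells lacking enzyme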
* marks the source's active call; other numbers are inactive results.

Screening N#Cc1ccc(N=c2ssnc2Cl)cc1 returned T cruzi inh -15, CSC inhib 22, Beta cell apopt 3, CHOP inh 86*, GRIN3A LBD mod 23* and PREPL inhibitor -2.
`CCn1c(=O)c2cc(S(=O)(=O)NC3CCCCC3)ccc2n(CC)c1=O` gave T cruzi inh -15, CSC inhib 1, Beta cell apopt -1, CHOP inh 25, GRIN3A LBD mod -2 and PREPL inhibitor -10.
For C=CCN(c1ccc(F)cc1)S(=O)(=O)c1cc(C(=O)OCC(=O)N(C)C2CCS(=O)(=O)C2)ccc1Cl (stereo unspecified) the results were T cruzi inh 13, CSC inhib 1, Beta cell apopt -1, CHOP inh -5, GRIN3A LBD mod -1 and PREPL inhibitor -5.
`O=C(NCc1ccco1)/C(=C/c1ccc(C(F)(F)F)cc1)c1nc2ccccc2[nH]1` gave T cruzi inh 31, CSC inhib 38, Beta cell apopt -5, CHOP inh 89*, GRIN3A LBD mod -3 and PREPL inhibitor -3.
Screening O=C(CSc1cn[nH]n1)Nc1ccccc1C(=O)O returned T cruzi inh -18, CSC inhib 1, Beta cell apopt 0, GRIN3A LBD mod 2 and PREPL inhibitor 1.
`COc1ccc(C(=O)Oc2ccc(C(=S)N3CCCC3)cc2)cc1OC` gave T cruzi inh -15, CSC inhib -14, Beta cell apopt -4, CHOP inh 93* and PREPL inhibitor -1.
`Cc1[nH]n(-c2ccccc2)c(=O)c1/C=N/NC(=O)c1cccc(F)c1` gave T cruzi inh -25, CSC inhib 49, Beta cell apopt 92*, GRIN3A LBD mod 0 and PREPL inhibitor 10.
COc1ccccc1-n1c(-c2ccc(Cl)cc2)c[nH]c1=S was read as T cruzi inh 30, CSC inhib -15, Beta cell apopt -3, CHOP inh 18, GRIN3A LBD mod -1 and PREPL inhibitor 1.
For Cc1cc(C)n2nc(C(=O)NCc3cccc(C(F)(F)F)c3)nc2n1 the results were T cruzi inh 76*, CSC inhib -1, Beta cell apopt -4, CHOP inh 10, GRIN3A LBD mod 0 and PREPL inhibitor 4.
Screening CCOC(=O)CSc1nc2c([nH]c3ccccc32)c(=O)n1C returned T cruzi inh 2, CSC inhib -13, Beta cell apopt 3, CHOP inh 76*, GRIN3A LBD mod 3 and PREPL inhibitor -3.
`CCCCCn1c(SCCN2CCOCC2)nc2c1c(=O)[nH]c(=O)n2C` gave T cruzi inh 11, CSC inhib 1, Beta cell apopt -6, CHOP inh 2, GRIN3A LBD mod 2 and PREPL inhibitor 11.
Screening CC(C)CC1(C)NC(=O)NC1=O (stereo unspecified) returned T cruzi inh -15, CSC inhib -2, Beta cell apopt -2, CHOP inh 26, GRIN3A LBD mod 11* and PREPL inhibitor 0.
For CS(=O)(=O)c1cnc(-c2ccccc2)nc1-c1ccccc1Cl the results were T cruzi inh 0, CSC inhib 0, Beta cell apopt -5, CHOP inh -8, GRIN3A LBD mod 0 and PREPL inhibitor -7.
Screening CNc1cc(CSc2ccc(Cl)cc2)nc(C)n1 returned T cruzi inh 5, CSC inhib -1, Beta cell apopt -1, CHOP inh -15, GRIN3A LBD mod -1 and PREPL inhibitor -4.
COc1ccc2cc3cc(C(=O)NCCCN4CCOCC4)oc3nc2c1 was read as T cruzi inh 58*, CSC inhib 13, Beta cell apopt 7, CHOP inh -11, GRIN3A LBD mod 0 and PREPL inhibitor -1.
`Cc1nn(C(=O)c2cccnc2)c(C)c1Sc1ccccc1` gave T cruzi inh -25, CSC inhib -5, Beta cell apopt -16, CHOP inh 68, GRIN3A LBD mod 1 and PREPL inhibitor -4.
S=c1nc[nH]c2c1sc1nc(-c3ccccc3)c3c(c12)CCCC3 was read as T cruzi inh -3, CSC inhib 34, Beta cell apopt 4, CHOP inh 25, GRIN3A LBD mod 12* and PREPL inhibitor 10.
